The source of these data is ChEMBL document CHEMBL1143779, “Antiviral 2,5-disubstituted imidazo[4,5-c]pyridines: from anti-pestivirus to anti-hepatitis C virus activity” (Bioorg Med Chem Lett, 2007).

SMILES strings stand for the structures. Active and inactive are the calls of the source. The calls are words filed in the database; no cut-off is given here.

The nature of data set [1]: Cytotoxicity against MDBK cells. Particulars: cattle. The data set is classed as cell-based, Bos taurus. In short, it runs like this:
(§1)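 MDBK or Huh 5-2 cells seeded at 5 · 10³ cells/well in MEM-FCS; serial compound dilutions added 24 h later. Read-out OD490 nm, expressed as OD treated/OD untreated control.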

Data set [2] can be described thus: Selectivity index, ratio of CC50 for Huh 5-2 cells to EC50 for HCV. The class given is functional.
In another data set the test system is Hepatitis C virus. The data set can be described thus: Antiviral activity against HCV in Huh 5-2 cells assessed as […]. The class given is functional, organism-based, Hepacivirus hominis. The essentials:
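Huh 5-2 cells were seeded at 5×10³/well in complete DMEM with G418. After 24 h at 37 °C (5% CO₂), the medium was replaced with threefold serial compound dilutions in DMEM without G418 and incubated for 4 days. Values are means of 4–6 independent experiments.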
(In general: Cytopathic effects are the visible damage that an infection or toxin causes in cultured cells.)

The nature of data set [3]: Cytotoxicity against Huh 5-2 cells. The data set is classed as cell-based. Particulars: human. The essentials:
as §1

For data set [4], the system named is Bovine viral diarrhea virus 1. The data set can be described thus: Antiviral activity against BVDV in MDBK cells assessed as reduction of virus-induced cytopathic effect. The data set is classed as functional, organism-based. Particulars: Bovine viral diarrhea virus isolates and strains.
For a further data set, the system named is MDBK. The experiment in a line: (§2) Selectivity index, ratio of CC50 for MDBK cells to EC50 for BVDV. The class given is functional.
A short description of data set [5]: as §2. The class given is functional.

The term CC50 denotes the concentration that lowers cell viability or growth by half. A lower CC50 goes with greater toxicity to the cells. As a reminder, the EC50 is the midpoint of the concentration-response curve. On to `Brc1ccc(Cn2ccc3nc(CSc4ccccc4)nc-3c2)cc1`, for which the CC50 in data set [1] was found to be 25 µM; in data set [3], 9.7 µM. Moreover, in data set [2], the “Ratio CC50/EC50” value was 2. Besides, the EC50 was 4.9 µM with Hepatitis C virus and above 25000 nM in data set [4]. Also, in the data set on MDBK, the result was inactive.
In the case of `Brc1ccc(Cn2ccc3nc(CCCCc4ccccc4)nc-3c2)cc1`, the 50% cytotoxic concentration (CC50) came to 5 µM in data set [1] and 2.2 µM in data set [3]. Besides, the outcome (in data set [2]; in the data set with MDBK) was inactive. The values for the concentration for a half-maximal effect (EC50) (with Hepatitis C virus; in data set [4]) were above 2.2 µM and above 5000 nM, respectively.
With `Brc1ccc(Cn2ccc3nc(CCc4ccccc4)nc-3c2)cc1`, the CC50 in data set [1] was 16 µM; in data set [3], 7.6 µM. The “Ratio CC50/EC50” value in data set [2] is listed as 3. In addition, the EC50 in the data set with Hepatitis C virus is 2.5 µM; in data set [4], above 16000 nM. Moreover, the result with MDBK was inactive.
As to `Brc1ccc(Cn2ccc3nc(-c4cc(Br)cc(Br)c4)nc-3c2)cc1`, the 50% cytotoxic concentration (CC50) in data set [1] is above 33 µM; in data set [3] it was above 96 µM. The outcome (in data set [2]; in the data set with MDBK) was inactive. Also, the concentration giving a half-maximal response (EC50) with Hepatitis C virus is above 96 µM; in data set [4], above 33000 nM.
As for `Brc1ccc(Cn2ccc3nc(Cc4ccccc4)nc-3c2)cc1`, the CC50 in data set [1] is above 33 µM; in data set [3], above 132 µM. Also, the “Ratio CC50/EC50” value in data set [2] was above 2. For the same molecule, the EC50 in the data set with Hepatitis C virus was 79 µM; in data set [4], above 33000 nM. Besides, the result in the data set with MDBK was inactive.
Regarding `Cc1ccccc1-c1nc2ccn(Cc3ccc(Br)cc3)cc-2n1`, the figures for the CC50 in data set [1] and in data set [3] were above 33 µM and 21 µM, respectively. In addition, the outcome in data set [2] was inactive. Also, the EC50 in the data set with Hepatitis C virus is 24 µM; in data set [4], 61 nM. In addition, the “Ratio CC50/EC50” value in data set [5] was above 541.
`Brc1ccc(Cn2ccc3nc(/C=C/c4ccccc4)nc-3c2)cc1`: the results for the half-maximal cytotoxic concentration (CC50) in data set [1] and in data set [3] were 14 µM and 2.5 µM, respectively. Also, the entries for the “Ratio CC50/EC50” value in data set [2] and in data set [5] were above 2 and 88, respectively. Further, the EC50 in the data set on Hepatitis C virus worked out at 1.7 µM; in data set [4] it was 160 nM.
Consider `Brc1ccc(Cn2ccc3nc(CCCc4ccccc4)nc-3c2)cc1`, for which the 50% cytotoxic concentration (CC50) in data set [1] stood at 22 µM; in data set [3], 12 µM. In addition, the “Ratio CC50/EC50” value turned out to be 2 in data set [2] and 8 in data set [5]. The concentration giving a half-maximal response (EC50) was found to be 7.4 µM in the data set with Hepatitis C virus and 3000 nM in data set [4].
